Reference: ChEMBL document CHEMBL5385966, “Synthesis and biological evaluation of new naphthalimide-thiourea derivatives as potent antimicrobial agents active against multidrug-resistant Staphylococcus aureus and Mycobacterium tuberculosis” (RSC Med Chem, 2024)
In brackets after ≈: the same amount, converted by molar mass. Activity calls are given as the source filed them. The rule behind the calls is not given here.

Tests used:
Staphylococcus aureus [1] = assay: Antibacterial activity against Staphylococcus aureus ATCC 29213 assessed as bacterial growth inhibition incubated for 16 to 18 hrs by CLSI based antibiotic susceptibility testing method; assay type: functional; conditions: time 16-18 hrs
In short: (§1)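 Broth microdilution in cation-adjusted Mueller-Hinton broth. Compounds were tested at […], with levofloxacin as reference and medium-only controls. Plates were incubated at 37 °C for 16-18 h. MIC was the lowest concentration with no visible growth; three independent determinations, each in duplicate.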

[2] = tested on: Mycobacterium tuberculosis; assay: Antimycobacterial activity against Mycobacterium tuberculosis H37Rv ATCC 27294 assessed as bacterial growth inhibition incubated for 7 days by resazurin dye based broth microdilution method; assay type: functional; conditions: H37Rv ATCC 27294, 168 h, time 7 day
In short: (§2)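 Broth microdilution in Middlebrook 7H9 with 10% ADC-Tween-80 (0.2% glycerol, 0.05% Tween-80), inoculum ~10⁶ cfu/mL. Compounds came from 10 mg/mL DMSO stocks and were tested as two-fold serial dilutions at 37 °C, 7 days for M. tuberculosis H37Rv and 72 h for NTM. Growth was read visually with PrestoBlue resazurin dye; MIC was the lowest concentration preventing growth. Triplicate determinations, each in duplicate.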

Escherichia coli = assay: Antibacterial activity against Escherichia coli ATCC 25922 assessed as bacterial growth inhibition incubated for 16 to 18 hrs by CLSI based antibiotic susceptibility testing method; assay type: functional, organism-based; conditions: time 16-18 hrs; in short: as §1
Klebsiella pneumoniae = assay: Antibacterial activity against Klebsiella pneumoniae BAA 1705 assessed as bacterial growth inhibition incubated for 16 to 18 hrs by CLSI based antibiotic susceptibility testing method; assay type: functional, organism-based; conditions: time 16-18 hrs; in short: as §1
Acinetobacter baumannii = assay: Antibacterial activity against Acinetobacter baumannii BAA 1605 assessed as bacterial growth inhibition incubated for 16 to 18 hrs by CLSI based antibiotic susceptibility testing method; assay type: functional, organism-based; conditions: time 16-18 hrs; in short: as §1
Pseudomonas aeruginosa = assay: Antibacterial activity against Pseudomonas aeruginosa ATCC 27853 assessed as bacterial growth inhibition incubated for 16 to 18 hrs by CLSI based antibiotic susceptibility testing method; assay type: functional, organism-based; conditions: time 16-18 hrs; in short: as §1
[3] = tested on: Mycobacteroides abscessus; assay: Antimycobacterial activity against Mycobacterium abscessus ATCC 19977 assessed as bacterial growth inhibition incubated for 72 hrs by resazurin dye based broth microdilution method; assay type: functional, organism-based; in short: as §2
[4] = tested on: Mycolicibacterium fortuitum; assay: Antimycobacterial activity against Mycobacterium fortuitum ATCC 6841 assessed as bacterial growth inhibition incubated for 72 hrs by resazurin dye based broth microdilution method; assay type: functional, organism-based; in short: as §2
Mycobacteroides chelonae = assay: Antimycobacterial activity against Mycobacteroides chelonae ATCC 35752 assessed as bacterial growth inhibition incubated for 72 hrs by resazurin dye based broth microdilution method; assay type: functional, organism-based; in short: as §2
Staphylococcus aureus [5] = assay: Antibacterial activity against methicillin-sensitive Staphylococcus aureus ATCC 29213 clinical isolate assessed as bacterial growth inhibition incubated for 16 to 18 hrs by CLSI based antibiotic susceptibility testing method; assay type: functional; conditions: time 16-18 hrs; in short: as §1
Staphylococcus aureus [6] = assay: Antibacterial activity against methicillin/ceftriaxone/meropenem/gentamycin/linezolid-resistant Staphylococcus aureus NRS10100 clinical isolate assessed as bacterial growth inhibition incubated for 16 to 18 hrs by CLSI based antibiotic susceptibility testing method; assay type: functional; conditions: time 16-18 hrs; in short: as §1
Staphylococcus aureus [7] = assay: Antibacterial activity against methicillin/ceftriaxone/meropenem/gentamycin/linezolid-resistant Staphylococcus aureus NRS10119 clinical isolate assessed as bacterial growth inhibition incubated for 16 to 18 hrs by CLSI based antibiotic susceptibility testing method; assay type: functional; conditions: time 16-18 hrs; in short: as §1
Staphylococcus aureus [8] = assay: Antibacterial activity against methicillin/ceftriaxone/meropenem-resistant Staphylococcus aureus NRS10129 clinical isolate assessed as bacterial growth inhibition incubated for 16 to 18 hrs by CLSI based antibiotic susceptibility testing method; assay type: functional; conditions: time 16-18 hrs; in short: as §1
Staphylococcus aureus [9] = assay: Antibacterial activity against methicillin/ceftriaxone/meropenem-resistant Staphylococcus aureus NRS10186 clinical isolate assessed as bacterial growth inhibition incubated for 16 to 18 hrs by CLSI based antibiotic susceptibility testing method; assay type: functional; conditions: time 16-18 hrs; in short: as §1
Staphylococcus aureus [10] = assay: Antibacterial activity against methicillin/ceftriaxone/meropenem-resistant Staphylococcus aureus NRS10191 clinical isolate assessed as bacterial growth inhibition incubated for 16 to 18 hrs by CLSI based antibiotic susceptibility testing method; assay type: functional; conditions: time 16-18 hrs; in short: as §1
Staphylococcus aureus [11] = assay: Antibacterial activity against methicillin/ceftriaxone/meropenem-resistant Staphylococcus aureus NRS10192 clinical isolate assessed as bacterial growth inhibition incubated for 16 to 18 hrs by CLSI based antibiotic susceptibility testing method; assay type: functional; conditions: time 16-18 hrs; in short: as §1
Staphylococcus aureus [12] = assay: Antibacterial activity against methicillin/ceftriaxone/meropenem-resistant Staphylococcus aureus NRS10193 clinical isolate assessed as bacterial growth inhibition incubated for 16 to 18 hrs by CLSI based antibiotic susceptibility testing method; assay type: functional; conditions: time 16-18 hrs; in short: as §1
Staphylococcus aureus [13] = assay: Antibacterial activity against methicillin/ceftriaxone-resistant Staphylococcus aureus NRS10194 clinical isolate assessed as bacterial growth inhibition incubated for 16 to 18 hrs by CLSI based antibiotic susceptibility testing method; assay type: functional; conditions: time 16-18 hrs; in short: as §1
Staphylococcus aureus [14] = assay: Antibacterial activity against methicillin/ceftriaxone/meropenem-resistant Staphylococcus aureus NRS10198 clinical isolate assessed as bacterial growth inhibition incubated for 16 to 18 hrs by CLSI based antibiotic susceptibility testing method; assay type: functional; conditions: time 16-18 hrs; in short: as §1
Staphylococcus aureus [15] = assay: Antibacterial activity against methicillin/ceftriaxone/meropenem/gentamycin/vancomycin/teicoplanin-resistant Staphylococcus aureus VRS1 clinical isolate assessed as bacterial growth inhibition incubated for 16 to 18 hrs by CLSI based antibiotic susceptibility testing method; assay type: functional; conditions: time 16-18 hrs; in short: as §1
Staphylococcus aureus [16] = assay: Antibacterial activity against methicillin/ceftriaxone/meropenem/vancomycin/teicoplanin-resistant Staphylococcus aureus VRS4 clinical isolate assessed as bacterial growth inhibition incubated for 16 to 18 hrs by CLSI based antibiotic susceptibility testing method; assay type: functional; conditions: time 16-18 hrs; in short: as §1
Staphylococcus aureus [17] = assay: Antibacterial activity against methicillin/ceftriaxone/meropenem/vancomycin/teicoplanin-resistant Staphylococcus aureus VRS12 clinical isolate assessed as bacterial growth inhibition incubated for 16 to 18 hrs by CLSI based antibiotic susceptibility testing method; assay type: functional; conditions: time 16-18 hrs; in short: as §1

C[C@H]1COc2c(N3CCN(C)CC3)c(F)cc3c(=O)c(C(=O)O)cn1c23 [LEVOFLOXACIN ANHYDROUS]
MIC (Staphylococcus aureus [1]): 0.063 µg/mL (≈ 0.174 µM) | MIC [2]: 0.6 µg/mL (≈ 1.66 µM) | growth inhibition (GI) (Escherichia coli): inactive | growth inhibition (GI) (Klebsiella pneumoniae): inactive | growth inhibition (GI) (Acinetobacter baumannii): inactive | growth inhibition (GI) (Pseudomonas aeruginosa): inactive | growth inhibition (GI) [3]: inactive | growth inhibition (GI) [4]: inactive | growth inhibition (GI) (Mycobacteroides chelonae): inactive | MIC (Staphylococcus aureus [5]): 0.25 µg/mL (≈ 0.692 µM) | MIC (Staphylococcus aureus [6]): 0.125 µg/mL (≈ 0.346 µM) | MIC (Staphylococcus aureus [7]): 16 µg/mL (≈ 44.3 µM) | MIC (Staphylococcus aureus [8]): 0.25 µg/mL (≈ 0.692 µM) | MIC (Staphylococcus aureus [9]): 4 µg/mL (≈ 11.1 µM) | MIC (Staphylococcus aureus [10]): 16 µg/mL (≈ 44.3 µM) | MIC (Staphylococcus aureus [11]): 8 µg/mL (≈ 22.1 µM) | MIC (Staphylococcus aureus [12]): 32 µg/mL (≈ 88.6 µM) | MIC (Staphylococcus aureus [13]): 0.125 µg/mL (≈ 0.346 µM) | MIC (Staphylococcus aureus [14]): 32 µg/mL (≈ 88.6 µM) | MIC (Staphylococcus aureus [15]): 32 µg/mL (≈ 88.6 µM) | MIC (Staphylococcus aureus [16]): > 64 µg/mL | MIC (Staphylococcus aureus [17]): 32 µg/mL (≈ 88.6 µM)

CN[C@H](CC(C)C)C(=O)N[C@H]1C(=O)N[C@@H](CC(N)=O)C(=O)N[C@H]2C(=O)N[C@H]3C(=O)N[C@H](C(=O)N[C@H](C(=O)O)c4cc(O)cc(O)c4-c4cc3ccc4O)[C@H](O)c3ccc(c(Cl)c3)Oc3cc2cc(c3O[C@@H]2O[C@H](CO)[C@@H](O)[C@H](O)[C@H]2O[C@H]2C[C@](C)(N)[C@H](O)[C@H](C)O2)Oc2ccc(cc2Cl)[C@H]1O [VANCOMYCIN]
MIC (Staphylococcus aureus [15]): > 64 µg/mL | MIC (Staphylococcus aureus [16]): > 64 µg/mL | MIC (Staphylococcus aureus [17]): > 64 µg/mL

COc1ccc(NC(=S)N2CCN(C(=O)CCN3C(=O)c4cccc5cccc(c45)C3=O)CC2)cc1
MIC (Staphylococcus aureus [1]): > 64 µg/mL | MIC [2]: 8 µg/mL (≈ 15.9 µM) | growth inhibition (GI) (Escherichia coli): inactive | growth inhibition (GI) (Klebsiella pneumoniae): inactive | growth inhibition (GI) (Acinetobacter baumannii): inactive | growth inhibition (GI) (Pseudomonas aeruginosa): inactive | growth inhibition (GI) [3]: inactive | growth inhibition (GI) [4]: inactive | growth inhibition (GI) (Mycobacteroides chelonae): inactive

O=C(CN1C(=O)c2cccc3cccc(c23)C1=O)NC1CCN(C(=S)NC2CCCC2)CC1
MIC (Staphylococcus aureus [1]): > 64 µg/mL | MIC [2]: > 64 µg/mL | growth inhibition (GI) (Escherichia coli): inactive | growth inhibition (GI) (Klebsiella pneumoniae): inactive | growth inhibition (GI) (Acinetobacter baumannii): inactive | growth inhibition (GI) (Pseudomonas aeruginosa): inactive | growth inhibition (GI) [3]: inactive | growth inhibition (GI) [4]: inactive | growth inhibition (GI) (Mycobacteroides chelonae): inactive

O=C(CCN1C(=O)c2cccc3cccc(c23)C1=O)N1CCN(C(=S)Nc2ccc(Cl)cc2)CC1
MIC (Staphylococcus aureus [1]): > 64 µg/mL | MIC [2]: 64 µg/mL (≈ 126 µM) | growth inhibition (GI) (Escherichia coli): inactive | growth inhibition (GI) (Klebsiella pneumoniae): inactive | growth inhibition (GI) (Acinetobacter baumannii): inactive | growth inhibition (GI) (Pseudomonas aeruginosa): inactive | growth inhibition (GI) [3]: inactive | growth inhibition (GI) [4]: inactive | growth inhibition (GI) (Mycobacteroides chelonae): inactive

COc1ccc(NC(=S)N2CCN(CCN3C(=O)c4cccc5cccc(c45)C3=O)CC2)cc1
MIC (Staphylococcus aureus [1]): > 64 µg/mL | MIC [2]: > 64 µg/mL | growth inhibition (GI) (Escherichia coli): inactive | growth inhibition (GI) (Klebsiella pneumoniae): inactive | growth inhibition (GI) (Acinetobacter baumannii): inactive | growth inhibition (GI) (Pseudomonas aeruginosa): inactive | growth inhibition (GI) [3]: inactive | growth inhibition (GI) [4]: inactive | growth inhibition (GI) (Mycobacteroides chelonae): inactive

O=C(CN1C(=O)c2cccc3cccc(c23)C1=O)N1CCN(C(=S)Nc2cccc(Cl)c2)CC1
MIC (Staphylococcus aureus [1]): > 64 µg/mL | MIC [2]: 32 µg/mL (≈ 64.9 µM) | growth inhibition (GI) (Escherichia coli): inactive | growth inhibition (GI) (Klebsiella pneumoniae): inactive | growth inhibition (GI) (Acinetobacter baumannii): inactive | growth inhibition (GI) (Pseudomonas aeruginosa): inactive | growth inhibition (GI) [3]: inactive | growth inhibition (GI) [4]: inactive | growth inhibition (GI) (Mycobacteroides chelonae): inactive

C[C@@H](O)[C@H]1C(=O)N2C(C(=O)O)=C(S[C@@H]3CN[C@H](C(=O)N(C)C)C3)[C@H](C)[C@H]12 [MEROPENEM]
MIC (Staphylococcus aureus [5]): 0.125 µg/mL (≈ 0.326 µM) | MIC (Staphylococcus aureus [6]): 32 µg/mL (≈ 83.4 µM) | MIC (Staphylococcus aureus [7]): 64 µg/mL (≈ 167 µM) | MIC (Staphylococcus aureus [8]): 2 µg/mL (≈ 5.22 µM) | MIC (Staphylococcus aureus [9]): 4 µg/mL (≈ 10.4 µM) | MIC (Staphylococcus aureus [10]): 64 µg/mL (≈ 167 µM) | MIC (Staphylococcus aureus [11]): 4 µg/mL (≈ 10.4 µM) | MIC (Staphylococcus aureus [12]): 64 µg/mL (≈ 167 µM) | MIC (Staphylococcus aureus [13]): 1 µg/mL (≈ 2.61 µM) | MIC (Staphylococcus aureus [14]): 64 µg/mL (≈ 167 µM) | MIC (Staphylococcus aureus [15]): 64 µg/mL (≈ 167 µM) | MIC (Staphylococcus aureus [16]): 64 µg/mL (≈ 167 µM) | MIC (Staphylococcus aureus [17]): 8 µg/mL (≈ 20.9 µM)
